# Laboratory results: ChEMBL document CHEMBL1125500 (J Med Chem, 1992)
# Experiments:
# [1] = Inhibition of cytochrome P450 progesterone 16-alpha hydroxylase; type: ADME, Rattus norvegicus
# [2] = Inhibition of lauric acid hydroxylase cytochrome P450 4A; set-up: species or system Rattus norvegicus
# In short: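 Microsomal protein (0.05 mg/mL) with [14C]lauric acid (10 nmol, 6 mCi/mmol), potassium phosphate pH 7.4, MgCl2, EDTA, glucose 6-phosphate, glucose-6-phosphate dehydrogenase (2 units) and NADPH, in 1 mL. Ran 10 min at 37 °C and was stopped with CH2Cl2. Products were resolved by reverse-phase HPLC on a MeCN gradient with radioflow detection.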
# [3] = molecular target: T1, Lanosterol 14-alpha demethylase (Rattus norvegicus, UniProt Q64654); test: Inhibition of lanosterol 14 alpha-demethylase cytochrome P450 51A
# T1 sequence (Q64654 whole entry): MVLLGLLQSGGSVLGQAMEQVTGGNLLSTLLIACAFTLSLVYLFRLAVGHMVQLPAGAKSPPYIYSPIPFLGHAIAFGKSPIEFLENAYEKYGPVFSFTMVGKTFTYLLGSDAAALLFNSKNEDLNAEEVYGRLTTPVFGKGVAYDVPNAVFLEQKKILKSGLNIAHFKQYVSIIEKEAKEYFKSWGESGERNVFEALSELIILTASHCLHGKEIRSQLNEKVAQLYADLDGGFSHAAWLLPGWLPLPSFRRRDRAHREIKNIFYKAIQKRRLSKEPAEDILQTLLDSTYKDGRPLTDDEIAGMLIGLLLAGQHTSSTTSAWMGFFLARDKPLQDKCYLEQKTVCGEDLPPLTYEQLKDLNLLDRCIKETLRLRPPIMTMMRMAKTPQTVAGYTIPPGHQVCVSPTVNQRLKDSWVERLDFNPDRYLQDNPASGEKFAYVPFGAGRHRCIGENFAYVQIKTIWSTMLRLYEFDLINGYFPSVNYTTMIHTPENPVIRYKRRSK
# In short: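 Liver microsomes from cholestyramine-treated male rats. Buffer was potassium phosphate pH 7.0 with DTT, EDTA, MgCl2, 0.005% Tween-20, 20% glycerol, 5 mM glucose 6-phosphate and G6P dehydrogenase. […] Reaction was started with NADPH, run 30 min at 37 °C and stopped with TCA. Tritiated water-soluble products were separated on Bond-Elut and counted by scintillation in duplicate.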
# [4] = Inhibition of Steroid 17-alpha-hydroxylase/17,20 lyase cytochrome P450 17A1; set-up: species or system Sus scrofa
# [5] = molecular target: Cytochrome P450 2A2 (Rattus norvegicus, UniProt P15149); test: Inhibition of cytochrome P450 progesterone 15-alpha hydroxylase; type: ADME
# Cytochrome P450 2A2, sequence (P15149 whole entry): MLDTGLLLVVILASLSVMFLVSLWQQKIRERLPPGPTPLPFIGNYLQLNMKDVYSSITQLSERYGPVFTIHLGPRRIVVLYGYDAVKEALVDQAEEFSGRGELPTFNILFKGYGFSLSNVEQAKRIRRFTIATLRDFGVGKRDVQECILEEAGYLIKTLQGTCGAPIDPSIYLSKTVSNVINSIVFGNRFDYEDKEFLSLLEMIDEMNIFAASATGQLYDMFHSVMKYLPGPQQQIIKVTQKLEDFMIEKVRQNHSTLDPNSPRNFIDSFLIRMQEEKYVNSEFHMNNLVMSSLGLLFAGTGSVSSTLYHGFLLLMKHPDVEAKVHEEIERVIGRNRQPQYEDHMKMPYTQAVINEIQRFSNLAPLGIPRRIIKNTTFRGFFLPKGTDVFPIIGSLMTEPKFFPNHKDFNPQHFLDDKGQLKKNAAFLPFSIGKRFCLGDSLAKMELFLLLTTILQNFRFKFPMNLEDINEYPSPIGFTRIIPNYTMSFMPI
# [6] = molecular target: Cholesterol side-chain cleavage enzyme, mitochondrial (Bos taurus) (UniProt P00189); test: Inhibition of cholesterol side chain cleavage cytochrome P450
# Cholesterol side-chain cleavage enzyme, mitochondrial (Bos taurus), sequence (P00189 whole entry, looked up): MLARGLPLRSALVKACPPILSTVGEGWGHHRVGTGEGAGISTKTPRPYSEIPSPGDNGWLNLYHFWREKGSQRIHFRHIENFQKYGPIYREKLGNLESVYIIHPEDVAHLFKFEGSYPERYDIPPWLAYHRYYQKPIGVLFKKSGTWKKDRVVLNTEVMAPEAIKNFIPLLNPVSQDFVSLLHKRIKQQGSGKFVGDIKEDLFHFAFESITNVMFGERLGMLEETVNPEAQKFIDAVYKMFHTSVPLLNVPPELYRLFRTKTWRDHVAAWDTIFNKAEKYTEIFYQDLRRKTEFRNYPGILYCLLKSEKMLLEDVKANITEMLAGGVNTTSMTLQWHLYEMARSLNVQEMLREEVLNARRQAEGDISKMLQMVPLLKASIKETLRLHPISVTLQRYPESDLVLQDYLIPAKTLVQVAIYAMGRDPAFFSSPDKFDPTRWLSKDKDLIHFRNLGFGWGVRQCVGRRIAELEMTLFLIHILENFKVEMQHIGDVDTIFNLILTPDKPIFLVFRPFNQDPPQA
Structure (SMILES),IC50 [1] [nM],IC50 [2] [nM],IC50 [3] [nM],IC50 [4] [nM],IC50 [5] [nM],IC50 [6] [nM]
CC(=O)N1CCN(c2ccc(OC[C@H]3CO[C@@](Cn4ccnc4)(c4ccc(Cl)cc4Cl)O3)cc2)CC1,37900,> 100000,1600,589,1080,2950
CC(=O)N1CCN(c2ccc(OCC3COC(Cn4ccnc4)(c4ccc(Cl)cc4Cl)O3)cc2)CC1 (stereo in doubt; 4) [KETOCONAZOLE],69300,> 100000,119,2380,369,5400
CC(=O)N1CCN(c2ccc(OC[C@@H]3CO[C@](Cn4ccnc4)(c4ccc(Cl)cc4Cl)O3)cc2)CC1,32300,> 100000,1370,,728,3920
CC(=O)N1CCN(c2ccc(OCC3COC(Cn4ccnc4)(c4ccc(Cl)cc4Cl)O3)cc2)CC1 (stereo in doubt; 2) [KETOCONAZOLE],83900,,47,50,543,1240
